Measured values as given in ChEMBL document CHEMBL5230177, “Inactivation of myostatin by photooxygenation using functionalized d-peptides” (RSC Med Chem, 2023).
Active and inactive are the calls of the source. No cut-off for these calls is given here.

Assays:
[1] = system: HEK293; test: Cytotoxicity against human HEK293 cells assessed as reduction in cell viability at 3 uM incubated for 24 hrs by WST-1 assay; type: toxicity, cell-based; conditions: hek293, 24 h
[2] = molecular target: Amyloid-beta precursor protein (Homo sapiens) (UniProt P05067); test: Photo-oxygenation of human Amyloid beta (1 to 42) assessed as oxygen adduct formation at 3 uM measured after photoirradiation for 30 mins using LED by MALDI-TOF-MS analysis
Procedure, shortened: (§1)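 Aβ1-42 formed in situ from isopeptide stock (250 μM in 0.1% TFA, ultracentrifuged), diluted to 20 μM in 10 mM phosphate, pH 7.4. Functionalized peptide (final 3 μM) or methylene blue (final 1 μM) added. Irradiated with 730 nm LED (14 mW, 3–5 cm) at room temperature. Reduced with 50 mM DTT (37 °C, 0.5 h), Lys-C digested (1/20 w/w, 37 °C, 2.5 h), desalted, analysed by MALDI-TOF MS.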

[3] = molecular target: Growth/differentiation factor 8 (Homo sapiens) (UniProt O14793); test: Photo-oxygenation of human recombinant Myostatin expressed in Escherichia coli cells assessed as oxygen adduct formation in myostatin peak fragment 40-54 at 3 uM measured after photoirradiation for 30 mins using LED by MALDI-TOF-MS analysis
Procedure, shortened: (§2)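 Myostatin stock (8 μM in 1 mM HCl) diluted to 1 μM in 10 mM phosphate, pH 7.4. Functionalized peptide (final 3 μM) or methylene blue (final 1 μM) added. Irradiated 30 min with 730 nm LED (14 mW) at room temperature. Then 50 mM DTT reduction (37 °C, 0.5 h), Lys-C digestion (1/20 w/w, 37 °C, 2.5 h), ZipTip desalting, MALDI-TOF MS of fragments.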

[4] = system: HEK293; test: Phototoxicity against human HEK293 cells assessed as reduction in cell viability at 3 uM photoirradiated for 30 mins using LED followed by incubation with compound for 24 hrs by WST-1 assay; type: toxicity, cell-based; conditions: hek293, 24.5 h, time 1470 min
Procedure, shortened: (§3)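 HEK293 cells grown in DMEM with 10% FBS and non-essential amino acids at 37 °C, 5% CO2, seeded 2.0×10^4 cells/well. After 48 h, medium switched to serum- and phenol red-free DMEM containing 3 μM peptide or methylene blue. Cells irradiated with LED (λmax 730 nm, 30 min), then incubated 24 h. Viability read by WST-1; Student's t-test.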

[5] = molecular target: Growth/differentiation factor 8 (Homo sapiens) (UniProt O14793); test: Photo-oxygenation of human recombinant Myostatin expressed in Escherichia coli cells assessed as oxygen adduct formation in myostatin peak fragment 79-90 at 3 uM measured after photoirradiation for 30 mins using LED by MALDI-TOF-MS analysis; procedure, shortened: as §2
[6] = molecular target: Growth/differentiation factor 8 (Homo sapiens) (UniProt O14793); test: Photo-oxygenation of human recombinant Myostatin expressed in Escherichia coli cells assessed as oxygen adduct formation in myostatin peak fragment 55-78 at 3 uM measured after photoirradiation for 30 mins using LED by MALDI-TOF-MS analysis; procedure, shortened: as §2
[7] = Phototoxicity against human HEK293 cells assessed as cell viability at 3 uM photoirradiated for 30 mins using LED followed by incubation with compound for 24 hrs by WST-1 assay; type: toxicity, cell-based; conditions: time 1470 min, read-out: Activity; procedure, shortened: as §3
[8] = molecular target: Growth/differentiation factor 8 (Homo sapiens) (UniProt O14793); test: Photo-oxygenation of human recombinant Myostatin expressed in Escherichia coli cells assessed as oxygen adduct formation at 1 uM measured after photoirradiation for 30 mins using LED by MALDI-TOF-MS analysis; procedure, shortened: as §2
[9] = molecular target: Amyloid-beta precursor protein (Homo sapiens) (UniProt P05067); test: Photo-oxygenation of human Amyloid beta (1 to 42) assessed as oxygen adduct formation at 1 uM measured after photoirradiation for 30 mins using LED by MALDI-TOF-MS analysis; procedure, shortened: as §1
[10] = molecular target: Growth/differentiation factor 8 (Homo sapiens) (UniProt O14793); test: Inactivation of human recombinant Myostatin expressed in Escherichia coli cells at 300 nM incubated with luciferase reporter transfected HEK293 cells for 4 hrs by luciferase reporter gene assay
[11] = system: chymotrypsin (Bos taurus); test: Stability of the compound assessed as chymotrypsin (bovine pancreas)-mediated drug degradation by measuring cleavage at Tyr7-Ser8 residue at 100 uM measured for 3 hrs by MALDI-TOF-MS analysis
[12] = molecular target: T1, Growth/differentiation factor 8 (Homo sapiens, UniProt O14793); test: Photo-oxygenation mediated inactivation of human recombinant Myostatin expressed in Escherichia coli cells photoirradiated for 30 mins using LED followed by incubation with luciferase reporter transfected HEK293 cells for 4 hrs by luciferase reporter gene assay
T1 sequence (O14793 whole entry): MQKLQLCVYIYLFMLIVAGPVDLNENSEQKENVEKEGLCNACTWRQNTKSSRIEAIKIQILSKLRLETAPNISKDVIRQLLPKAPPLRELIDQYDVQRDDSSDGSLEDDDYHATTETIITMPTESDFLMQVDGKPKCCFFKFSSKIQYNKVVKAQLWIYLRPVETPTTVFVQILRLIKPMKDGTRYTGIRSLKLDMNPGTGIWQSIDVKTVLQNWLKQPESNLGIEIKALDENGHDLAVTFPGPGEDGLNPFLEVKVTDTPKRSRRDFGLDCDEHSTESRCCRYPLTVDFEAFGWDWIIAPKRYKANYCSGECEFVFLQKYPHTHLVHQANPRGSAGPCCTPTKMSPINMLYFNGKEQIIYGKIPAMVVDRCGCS
Procedure, shortened: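 Myostatin (1 μM in 10 mM phosphate, pH 7.4, with or without peptide) diluted in serum-free DMEM to 0.6 nM, irradiated at 730 nm for 30 min, then added to HEK293 cells. Cells were transfected 24 h with SBE-luc2P reporter plus TK-Renilla control, then held 8 h in serum/phenol red-free DMEM. Exposure 4 h, PBS wash, dual-luciferase read-out. Triplicate, mean ± s.d. (n = 3), Tukey's test.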

[13] = system: chymotrypsin (Bos taurus); test: Stability of the compound assessed as chymotrypsin (bovine pancreas)-mediated drug degradation by measuring cleavage at Leu21-Arg22 residue at 100 uM measured for 3 hrs by MALDI-TOF-MS analysis
[14] = system: chymotrypsin (Bos taurus); test: Stability of the compound assessed as chymotrypsin (bovine pancreas)-mediated drug degradation by measuring residual ratio at 100 uM measured after 1 hr by HPLC analysis
[15] = system: trypsin (Sus scrofa); test: Stability of the compound assessed as trypsin (porcine pancreas)-mediated drug degradation at 100 uM measured after 3 hrs by MALDI-TOF-MS analysis

Sequence of Amyloid-beta precursor protein (Homo sapiens) (P05067 whole entry): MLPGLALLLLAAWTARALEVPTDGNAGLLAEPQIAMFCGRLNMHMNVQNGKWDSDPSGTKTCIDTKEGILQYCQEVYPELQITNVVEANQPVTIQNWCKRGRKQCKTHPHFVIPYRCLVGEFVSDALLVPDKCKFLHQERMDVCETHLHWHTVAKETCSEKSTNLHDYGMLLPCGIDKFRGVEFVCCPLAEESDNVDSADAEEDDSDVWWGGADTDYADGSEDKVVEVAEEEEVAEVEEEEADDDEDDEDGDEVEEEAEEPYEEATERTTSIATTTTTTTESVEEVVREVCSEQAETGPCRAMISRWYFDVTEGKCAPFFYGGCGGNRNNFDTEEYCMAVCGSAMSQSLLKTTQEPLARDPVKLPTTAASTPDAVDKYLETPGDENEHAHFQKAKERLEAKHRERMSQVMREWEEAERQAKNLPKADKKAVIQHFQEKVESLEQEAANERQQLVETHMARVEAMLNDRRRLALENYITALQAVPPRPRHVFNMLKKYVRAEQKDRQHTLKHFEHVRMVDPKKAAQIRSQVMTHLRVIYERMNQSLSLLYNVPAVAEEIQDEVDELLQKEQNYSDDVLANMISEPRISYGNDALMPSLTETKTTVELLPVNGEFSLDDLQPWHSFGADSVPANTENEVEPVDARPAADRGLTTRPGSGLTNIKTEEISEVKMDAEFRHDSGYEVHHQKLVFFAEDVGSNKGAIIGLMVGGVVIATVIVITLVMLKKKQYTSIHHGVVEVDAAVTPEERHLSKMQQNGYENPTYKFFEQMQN

Row | Activity [2] | Activity [3] | Activity [5] | Activity [6] | Compound | Activity [4] | other results
1 |  |  |  |  | CN(C)c1ccc2nc3ccc(N(C)C)cc3[s+]c2c1.[Cl-] [METHYLENE BLUE ANHYDROUS] |  | Activity [1]: Non-Toxic
2 | inactive | inactive | Active | Active | CC[C@@H](C)[C@@H](NC(=O)[C@@H](CCCNC(=N)N)NC(=O)[C@@H](CCc1ccccc1)NC(=O)[C@H](NC(=O)[C@@H](CCCCN)NC(=O)[C@H](NC(=O)[C@@H](CCCNC(=N)N)NC(=O)[C@H](NC(=O)[C@@H](Cc1ccc2ccccc2c1)NC(=O)[C@@H](CCCNC(=N)N)NC(=O)[C@@H](CCCCN)NC(=O)[C@H](NC(=O)[C@@H](CCCNC(=N)N)NC(=O)[C@H](N)CC(C)C)C1CCCCC1)[C@H](C)CC)C1CCCCC1)[C@H](C)CC)C(=O)N[C@H](Cc1ccc(O)cc1)C(=O)N[C@H](Cc1cn(CCN2CCCc3cc(/C=C/C4=C(Br)C(/C=C/c5cc6c7c(c5)CCCN7CCC6)=[O+][B-](F)(C(F)(F)F)O4)ccc32)nn1)C(N)=O (stereo not given in full) | Non-Toxic | 
3 | inactive | inactive | Active | Active | CC[C@@H](C)[C@@H](NC(=O)[C@@H](Cc1cn(CCN2CCCc3cc(/C=C/C4=C(Br)C(/C=C/c5cc6c7c(c5)CCCN7CCC6)=[O+][B-](F)(C(F)(F)F)O4)ccc32)nn1)NC(=O)[C@@H](CCc1ccccc1)NC(=O)[C@H](NC(=O)[C@@H](CCCCN)NC(=O)[C@H](NC(=O)[C@@H](CCCNC(=N)N)NC(=O)[C@H](NC(=O)[C@@H](Cc1ccc2ccccc2c1)NC(=O)[C@@H](CCCNC(=N)N)NC(=O)[C@@H](CCCCN)NC(=O)[C@H](NC(=O)[C@@H](CCCNC(=N)N)NC(=O)[C@H](N)CC(C)C)C1CCCCC1)[C@H](C)CC)C1CCCCC1)[C@H](C)CC)C(=O)N[C@H](Cc1ccc(O)cc1)C(=O)N[C@H](CCc1ccccc1)C(N)=O (stereo not given in full) | Non-Toxic | 
4 | inactive | inactive | Active | Active | CC[C@@H](C)[C@@H](NC(=O)[C@@H](CCCNC(=N)N)NC(=O)[C@@H](CCc1ccccc1)NC(=O)[C@H](NC(=O)[C@@H](CCCCN)NC(=O)[C@H](NC(=O)[C@@H](CCCNC(=N)N)NC(=O)[C@H](NC(=O)[C@@H](Cc1ccc2ccccc2c1)NC(=O)[C@@H](CCCNC(=N)N)NC(=O)[C@@H](Cc1cn(CCN2CCCc3cc(/C=C/C4=C(Br)C(/C=C/c5cc6c7c(c5)CCCN7CCC6)=[O+][B-](F)(C(F)(F)F)O4)ccc32)nn1)NC(=O)[C@H](NC(=O)[C@@H](CCCNC(=N)N)NC(=O)[C@H](N)CC(C)C)C1CCCCC1)[C@H](C)CC)C1CCCCC1)[C@H](C)CC)C(=O)N[C@H](Cc1ccc(O)cc1)C(=O)N[C@H](CCc1ccccc1)C(N)=O (stereo not given in full) | Non-Toxic | 
5 |  |  |  |  | CN(C)c1ccc2nc3ccc(=[N+](C)C)cc-3sc2c1 [METHYLENE BLUE ANHYDROUS] |  | viability at 24.5 h, 3 µM [7]: 21%; Activity [8]: Active; Activity [9]: Active
6 |  |  |  |  | CC[C@@H](C)[C@@H](NC(=O)[C@@H](CCCNC(=N)N)NC(=O)[C@@H](CCc1ccccc1)NC(=O)[C@H](NC(=O)[C@@H](CCCCN)NC(=O)[C@H](NC(=O)[C@@H](CCCNC(=N)N)NC(=O)[C@H](NC(=O)[C@@H](Cc1ccc2ccccc2c1)NC(=O)[C@@H](CCCNC(=N)N)NC(=O)[C@@H](CCCCN)NC(=O)[C@H](NC(=O)[C@@H](CCCNC(=N)N)NC(=O)[C@H](N)CC(C)C)C1CCCCC1)[C@H](C)CC)C1CCCCC1)[C@H](C)CC)C(=O)N[C@H](Cc1ccc(O)cc1)C(=O)N[C@H](CCc1ccccc1)C(N)=O |  | inhibition [10]: Active
7 | inactive | inactive | Active | Active | CC[C@@H](C)[C@@H](NC(=O)[C@@H](CCCNC(=N)N)NC(=O)[C@@H](CCc1ccccc1)NC(=O)[C@H](NC(=O)[C@@H](CCCCN)NC(=O)[C@H](NC(=O)[C@@H](Cc1cn(CCN2CCCc3cc(/C=C/C4=C(Br)C(/C=C/c5cc6c7c(c5)CCCN7CCC6)=[O+][B-](F)(C(F)(F)F)O4)ccc32)nn1)NC(=O)[C@H](NC(=O)[C@@H](Cc1ccc2ccccc2c1)NC(=O)[C@@H](CCCNC(=N)N)NC(=O)[C@@H](CCCCN)NC(=O)[C@H](NC(=O)[C@@H](CCCNC(=N)N)NC(=O)[C@H](N)CC(C)C)C1CCCCC1)[C@H](C)CC)C1CCCCC1)[C@H](C)CC)C(=O)N[C@H](Cc1ccc(O)cc1)C(=O)N[C@H](CCc1ccccc1)C(N)=O (stereo not given in full) | Non-Toxic | 
8 |  |  |  |  | CC[C@H](C)[C@H](NC(=O)[C@H](C)NC(=O)[C@H](CCC(=O)O)NC(=O)[C@@H](NC(=O)[C@H](CCCNC(=N)N)NC(=O)[C@H](CO)NC(=O)[C@H](Cc1ccc(O)cc1)NC(=O)[C@H](CCCNC(=N)N)NC(=O)[C@@H](NC(=O)[C@H](CC(N)=O)NC(=O)[C@H](CCC(N)=O)NC(=O)[C@H](CCCNC(=N)N)NC(=O)CC(c1ccccc1)c1ccccc1)[C@@H](C)O)[C@@H](C)CC)C(=O)N[C@@H](CCCCN)C(=O)N[C@H](C(=O)N[C@@H](Cc1cn(CCN2CCCc3cc(/C=C/C4=C(Br)C(/C=C/c5cc6c7c(c5)CCCN7CCC6)=[O+][B-](F)(C(F)(F)F)O4)ccc32)nn1)C(=O)N[C@H](C(=O)N[C@@H](CC(C)C)C(=O)N[C@@H](CO)C(=O)N[C@@H](CCCCN)C(=O)N[C@@H](CC(C)C)C(=O)N[C@@H](CCCNC(=N)N)C(=O)N[C@@H](CC(C)C)C(=O)O)[C@@H](C)CC)[C@@H](C)CC (stereo not given in full) |  | Stability [11]: Unstable; IC50 [12]: 2.1 nM; Stability [13]: Unstable; remaining at 1 h, 100 µM [14]: 13%; Stability [15]: Unstable
